One may read the inhibition as the share of the control response that was lost under treatment. One may read the IC50 as the concentration that inhibits the measured activity by half.

Data set [1] concerns RBL-2H3. Briefly: Inhibition of anti-DNP-IgE-induced degranulation in rat RBL2H3 cells assessed as beta-hexosaminidase release at 25 uM after 30 mins by fluorescence assay. It counts as functional. The following applies: RBL-2H3, 0.5 h. In outline: (§1)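 RBL-2H3 cells grown in 70% MEM with Earle's salts/20% RPMI 1640/10% FBS/2 mM L-glutamine, sensitised overnight with anti-DNP IgE ([…]), washed in Tyrode's buffer, preincubated 1 h at 37 °C with or without compound, then challenged with DNP-HSA for 15 min. Supernatant β-hexosaminidase read with 4-methylumbelliferyl-N-acetyl-β-D-glucosaminide (2.5 mM, citrate, 30 min, 37 °C), fluorescence 365/440 nm; duplicate aliquots.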

A short description of data set [2]: Cytotoxicity at rat RBL2H3 cells assessed as maximum tolerated concentration by lactate dehydrogenase release assay. The data set is classed as cell-based. The following applies: RBL-2H3 cells, read-out: Activity.
Data set [3] relates to RBL-2H3. Briefly: Inhibition of anti-DNP-IgE-induced degranulation in rat RBL2H3 cells assessed as beta-hexosaminidase release after 30 mins by fluorescence assay. The following applies: RBL-2H3, 0.5 h. It counts as functional, cell-based. In outline: as §1

As to `CCCCCCCCCCCC[N+](C)(C)[O-]`, in the data set on RBL-2H3 [1], the inhibition at 25 µM turned out to be 40%. For `CCCCCCCCCCCCCCCCCCCCc1ccc(S(N)(=O)=O)cc1`, the inhibition at 25 µM with RBL-2H3 [1] is 12%. Turning to `CCCCCCCCCCCC[S+]([O-])C1CCCCC1OC(C)=O` (configuration not stated), the inhibition at 25 µM in the data set with RBL-2H3 [1] was found to be 73%. Also, the MNTC in data set [2] is 100 µM.

In the case of `CCCCCCCCCCCC[S+]([O-])CC[S+]([O-])CC` (configuration not stated), in the data set with RBL-2H3 [1], the inhibition at 25 µM came to 51%. Further, the MNTC in data set [2] amounted to 100 µM. As for `CCCCCCCCCCCCC1[S+]([O-])CCC[S+]1[O-]` (configuration not stated), the inhibition at 25 µM with RBL-2H3 [1] stood at 80%. In the data set with RBL-2H3 [3], the IC50 turned out to be 10.7 µM. Besides, the MNTC in data set [2] came out at 100 µM. In the case of `CCCCCCCCCCCC[S+]([O-])c1ccccc1[S+](C)[O-]` (configuration not stated), the inhibition at 25 µM with RBL-2H3 [1] was 72%. The MNTC in data set [2] was 100 µM. Consider `CCCCCCCCCCCC[S+]([O-])c1ccccc1O` (configuration not stated), for which the inhibition at 25 µM in the data set on RBL-2H3 [1] stood at 30%. For the same compound, the MNTC in data set [2] amounted to 100 µM.

For the compound `CCCCCCCCCCCCCC[N+](C)(C)[O-]`, the inhibition at 25 µM in the data set with RBL-2H3 [1] was determined as 95%. In addition, in the data set on RBL-2H3 [3], the IC50 worked out at 10.6 µM. In data set [2], the MNTC is 100 µM. On to `CCCCCCCCCCCCCCCCC(C(=O)O)C(O)(CC(=O)O)C(=O)O` (configuration not stated), for which the inhibition at 25 µM with RBL-2H3 [1] turned out to be 36%. In the case of `CCCCCCCCCCCC[S+]([O-])[C@@H]1CCCC[C@H]1O` (relative stereo), in the data set on RBL-2H3 [1], the inhibition at 25 µM was 69%. Moreover, in data set [2], the MNTC worked out at 100 µM. As for `CCCCCCCCCCCCCCCC(=O)OC[C@H](O)[C@H]1OC(=O)C(O)=C1O` [ASCORBYL PALMITATE], the inhibition at 25 µM in the data set with RBL-2H3 [1] is 38%.

Take `CCCCCCCCCCCC[S+](C)[O-]` (configuration not stated) [DODECYL METHYL SULFOXIDE]: the inhibition at 25 µM in the data set on RBL-2H3 [1] worked out at 66%. Also, the MNTC in data set [2] was 100 µM.

The values above are taken from ChEMBL document CHEMBL1781895, “Lipid-like sulfoxides and amine oxides as inhibitors of mast cell activation” (Eur J Med Chem, 2011).
